Reference: the EternaBench riboswitch data

Test system: MS2 coat protein
Assay: apparent Kd, MS2 coat protein; higher = weaker binding; RNA-MaP array; FMN 200 µM where present
Summary of the method: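 Stalled E. coli RNA polymerase produced the designs on Illumina sequencing-chip clusters. SNAP-549-labelled MS2 coat protein was added from 0.7 or 1.5 nM, doubling to 3 µM, without and then with constant ligand, in 100 mM Tris-HCl pH 7.5, 80 mM KCl, 4 mM MgCl2, BSA, DTT, yeast tRNA and Tween-20. The apparent Kd is the median of filtered per-cluster fits of green signal normalised to red-channel RNA signal and control-cluster median Fmax.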

[1] = designed as: OFF switch for flavin mononucleotide, no ligand
[2] = ligand present: flavin mononucleotide, designed as: OFF switch for flavin mononucleotide
[3] = designed as: ON switch for flavin mononucleotide, no ligand
[4] = ligand present: flavin mononucleotide, designed as: ON switch for flavin mononucleotide

Sequence | apparent Kd [1] [nM] | apparent Kd [2] [nM] | apparent Kd [3] [nM] | apparent Kd [4] [nM]
AAUUAUUUAUGAGGAUAUUGUGGUGAAACACCACAAGAAGGCAUGAUACACAUGAGGAUCACCCAUGUGAGCCUUAUGCAUAUA | 20.3 | 115 | – | –
AAUUAUUUUUGAGGAUAUCGUGGUGAAACACCACGAGAAGGCGAGAUACACAUGAGGAUCACCCAUGUGAGCCUGAUGCUUAUG | 16.1 | 14.4 | – | –
AAUUAUUUUUGAGGAUAUGGUAGUGAAACACUACCAGAAGGCGGAAUAAACAUGAGGAUCACCCAUGUGAGCCUGAUGCUUAUG | 22 | 42.6 | – | –
AAUUCACAUGAGGAUCACCCAUGUCAGGAUAUGGUUACGCGGGUUUCGGUGCGUGUGGCCAGAAGGGACAGCUA | 65 | 80.5 | – | –
AAUUCACAUGAGGAUCACCCAUGUCAGGAUAUGGUUUCGCGGGUUUCGGUGCGUGAGGCCAGAAGGGACAGCUA | 53.3 | 72.4 | – | –
AAUUCUUGUGAAGGAUAUACGGCGGGUCGCGCAGUAGAAGGUCACAUGAGGAUCACCCAUGUCGACAAUGCGCAGUAUCGACAA | 72 | 164 | – | –
AAUUGACACGUAGGAUAUCGAUCUAUAUUAACACGAGAAGGACGUACAUGAGGAUCACCCAUGUUUAAUGGAGUAGAUAAGUUG | 112 | 257 | – | –
ACAAAACAUGUAGGAUAUCGAUUGCGUCGCGAUCGAGAAGGACAAGAGGGUCACCCUUGUACAUGAGGAUCACCCAUGUCAUGU | 202 | 149 | – | –
ACAAAGCAUGUAGGAUAUCCAUUGCGUCGCGAUGGAGAAGGACAACACACAUGAGGAUCACCCAUGUGAUCACCCAUGUCAUGU | 866 | 1210 | – | –
ACAAGAUCAGGAUAUACAUGAGGAUCACCCAUGUAUAUCAAAAAGGGACUUUCUUAAUGUAGAAGGGAUCAUGU | 14 | 12.7 | – | –
ACAAGAUCAGGAUAUACAUGAGGAUCACCCAUGUAUAUCAAAAAGGGACUUUCUUAAUGUAGAAGGGAUCUUGU | 13.3 | 12.8 | – | –
ACAAGAUCAGGAUAUACAUGAGGAUCACCCAUGUUAAUCCAAAAGGGACUUUCUUUAUGUAGAAGGGAUCUUGU | 31.2 | 85.5 | – | –
ACAAGCUCACAUGAGGAUCACCCAUGUGGUCGCUAAUAUACCAGAAGGGUGGGUCCUAAUGAUGUACAGGAUAUGGAGUAGGCG | – | – | 196 | 62
ACAAGUUCACAUGAGGAUCACCCAUGUGGUCGCUAAUAUACCAGAAGGGUGGGUCCUAAUGAUGUACAGGAUAUGGAGUAGGCG | – | – | 198 | 81.7
ACAAUGUGGUAAGGAUAUCCAAUGGCAUCCCUAGGAGAAGGUAUCACAUGAGGAUCACCCAUGUGAAGGAUGGGUUAUCGCAAA | 223 | 121 | – | –
ACACGGAAGUCAGGAUAUGUAUCAGCACGAUUGUUACAUGAGGAUCACCCAUGUUUCACGGGCCAACAGAAGGGACAGGGUGGC | – | – | 23.6 | 7.82
ACAGUAUAUGUAGGAUAUCAUUGGCUAGGUAGGUGAGAAGGGCAUAGUACAUGAGGAUCACCCAUGUGUUGGUCCUCGCAGAAA | 634 | 380 | – | –
ACAUAAUACGAGAAGGGAGUACAUGAGGAUCACCCAUGUGCUCAGAUGUACUCAGGAUAUCGGCUGACGCAAGGUUCAGGGAAU | 10.9 | 128 | – | –
ACAUACAUUCGAGGAUAUCAGUGAACAUAUUAUUGAGAAGGCGAUAUUAUUUUUAAUCUUAUUUACAUGAGGAUCACCCAUGUU | – | – | 22.6 | 19.6
ACAUGAGAUUUAGGAUAUAUAGUACCUACAUGUGACAUGAGGAUCACCCAUGUGGUAAGUAUGACAUAGAAGGAAAAGAUAUGU | – | – | 66 | 67
ACAUGAGGAUCACCCAUGUAGAUACUAGAAGGGUAAGACUAGUAGUUACAUGACGACCAAGCAUUACAGGAUAUAGGAAUUGGA | – | – | 81.2 | 39.2
ACAUGAGGAUCACCCAUGUAUACAUAGGAUAUUGAGGAUCAGGGAUGUUUUACAGGAUAUGUCUACGAGAAGGAUGCAAGUACA | – | – | 33.5 | 28.6
ACAUGAGGAUCACCCAUGUGAUGAUCUCCCAUGUUAUAUUUCAGAAGGCUCGUGUGUUUGAUGAGAGAGGAUAUGGAAUAUACG | 377 | 258 | – | –
ACAUGAGGAUCACCCAUGUGUGCAUAGGAUAUUGAGGAUUAGGGAUAUUAUUAUGGAUUUGCCCACAAGAAGGAUGAAAGUGUU | – | – | 17.8 | 15.7
ACAUGAGGAUCACCCAUGUUAAAUUAGGAUAUUUGACUGCACAUGAGGUUCACCCAUGUUCUACCGAAGAAGGGAUAAAUAAUU | – | – | 49 | 50
ACAUGAGGAUCACCCAUGUUAUCAGGGACUUCAAUUAUUUGUAGAAGGCUGUUUUCUUGUUAGUCAGAGGAUAUACAAUUAAAU | 12.7 | 14.2 | – | –
ACAUGAGGAUCACCCAUGUUUUCAGGGACUUCAAUUAUUUGUAGAAGGAUGUUUACUUGUUAGUCAUAGGAUAUACAAUUAAAU | 12.2 | 12.9 | – | –
ACAUGAGGCGCAGGAUAUGCAACAUGAUGAGUAGCAGAAGGGUGACAACAUGAGGAUCACCCAUGUAACAUGAGGAUCACCCAU | 28.3 | 33.3 | – | –
